Measurements reported in ChEMBL document CHEMBL4477209, “Indole-2-carboxamide-based MmpL3 Inhibitors Show Exceptional Antitubercular Activity in an Animal Model of Tuberculosis Infection” (J Med Chem, 2016).

Key:
[1] = Selectivity index, ratio of IC50 for african green monkey Vero cells to MIC for clinical isolates of Mycobacterium tuberculosis; format: toxicity; details: read-out: Selectivity Index
[2] = Mean residence time (last) in BALB/c mouse lung at 100 mg/kg administered via oral gavage by LC-MS analysis; format: ADME, organism-based
Method in brief: (§1)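 Female BALB/c mice (20 g), single oral gavage dose of 100 mg/kg. Cardiac blood and lungs taken at 0, 0.25, 0.5, 1, 2, 4, 8 and 24 h (n = 3 per time point). Plasma separated by centrifugation; lungs bead-beaten in water and supernatant recovered. Drug quantified by LC-MS/MS against an indole-2-carboxamide internal standard. Parameters derived by noncompartmental analysis.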

[3] = Mean residence time (last) in BALB/c mouse plasma at 100 mg/kg administered via oral gavage by LC-MS analysis; format: ADME, organism-based; method in brief: as §1
[4] = target: Cytochrome P450 2D6 (Homo sapiens, UniProt P10635); assay: Inhibition of CYP2D6 (unknown origin); format: ADME
Sequence of Cytochrome P450 2D6 (P10635 whole entry): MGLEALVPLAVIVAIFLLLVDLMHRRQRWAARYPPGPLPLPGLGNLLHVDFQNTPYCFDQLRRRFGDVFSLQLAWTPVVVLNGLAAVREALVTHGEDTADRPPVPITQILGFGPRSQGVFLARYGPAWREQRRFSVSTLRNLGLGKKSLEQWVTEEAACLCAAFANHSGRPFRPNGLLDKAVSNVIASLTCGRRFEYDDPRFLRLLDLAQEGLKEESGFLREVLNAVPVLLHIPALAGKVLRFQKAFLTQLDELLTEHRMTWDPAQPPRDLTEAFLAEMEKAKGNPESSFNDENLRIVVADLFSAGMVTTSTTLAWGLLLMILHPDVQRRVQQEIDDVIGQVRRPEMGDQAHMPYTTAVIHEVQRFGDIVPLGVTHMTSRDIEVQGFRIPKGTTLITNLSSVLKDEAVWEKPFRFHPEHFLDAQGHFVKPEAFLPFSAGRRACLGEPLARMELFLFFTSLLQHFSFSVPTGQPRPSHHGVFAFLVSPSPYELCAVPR

[5] = target: T1, Nuclear receptor subfamily 1 group I member 2 (Homo sapiens, UniProt O75469); assay: Transactivation of PXR (unknown origin) assessed as upregulation of CYP3A4 at 3 to 8 microg/ml; format: ADME
T1 sequence (O75469 whole entry): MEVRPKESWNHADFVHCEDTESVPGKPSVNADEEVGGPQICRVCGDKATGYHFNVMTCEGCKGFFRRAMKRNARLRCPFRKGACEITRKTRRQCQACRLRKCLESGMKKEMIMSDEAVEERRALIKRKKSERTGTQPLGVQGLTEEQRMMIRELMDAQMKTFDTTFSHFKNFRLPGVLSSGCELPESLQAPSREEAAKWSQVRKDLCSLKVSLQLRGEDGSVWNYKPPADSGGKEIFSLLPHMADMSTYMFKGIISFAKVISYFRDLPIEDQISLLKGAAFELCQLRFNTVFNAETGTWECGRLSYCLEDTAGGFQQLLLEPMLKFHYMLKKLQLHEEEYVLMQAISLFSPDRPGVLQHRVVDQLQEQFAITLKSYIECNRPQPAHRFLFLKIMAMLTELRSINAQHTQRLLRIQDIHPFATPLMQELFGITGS
Method in brief: (§2)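 Nuclear receptor reporter-gene induction assay, with reporters coupled to PXR, CAR or AhR. Compound was tested at 0.1–1, 3 and 8 μg/mL. Positive controls were rifampin for PXR, CITCO for CAR and 3-methylcholanthrene for AhR.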

[6] = target: T2, Aryl hydrocarbon receptor (Homo sapiens, UniProt P35869); assay: Transactivation of AhR (unknown origin) assessed as upregulation of CYP1A2 at 0.1 to 1 microg/ml; format: ADME; method in brief: as §2
T2 sequence (P35869 whole entry): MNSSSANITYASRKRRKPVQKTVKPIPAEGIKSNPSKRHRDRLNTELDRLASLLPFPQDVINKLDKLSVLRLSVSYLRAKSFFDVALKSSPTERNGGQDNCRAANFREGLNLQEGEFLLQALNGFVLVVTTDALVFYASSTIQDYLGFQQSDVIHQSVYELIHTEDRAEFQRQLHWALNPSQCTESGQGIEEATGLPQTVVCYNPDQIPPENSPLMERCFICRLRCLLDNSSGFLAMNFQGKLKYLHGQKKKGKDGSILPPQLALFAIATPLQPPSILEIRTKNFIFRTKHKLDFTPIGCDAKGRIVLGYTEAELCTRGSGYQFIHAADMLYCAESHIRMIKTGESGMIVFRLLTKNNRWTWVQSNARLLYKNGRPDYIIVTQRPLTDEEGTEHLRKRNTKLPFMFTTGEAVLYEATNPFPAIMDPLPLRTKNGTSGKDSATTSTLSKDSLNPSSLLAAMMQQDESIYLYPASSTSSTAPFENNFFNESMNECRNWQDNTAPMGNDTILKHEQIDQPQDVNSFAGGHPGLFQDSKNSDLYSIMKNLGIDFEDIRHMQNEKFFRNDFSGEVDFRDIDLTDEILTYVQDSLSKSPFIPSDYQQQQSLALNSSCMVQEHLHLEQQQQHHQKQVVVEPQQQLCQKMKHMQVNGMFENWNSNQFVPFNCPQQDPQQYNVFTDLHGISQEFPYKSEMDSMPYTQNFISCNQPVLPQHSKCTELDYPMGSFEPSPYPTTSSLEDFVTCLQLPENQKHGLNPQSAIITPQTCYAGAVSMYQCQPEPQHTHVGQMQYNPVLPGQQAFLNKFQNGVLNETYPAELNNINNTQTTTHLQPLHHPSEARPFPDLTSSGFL

[7] = target: T3, Nuclear receptor subfamily 1 group I member 3 (Homo sapiens, UniProt Q14994); assay: Transactivation of CAR (unknown origin) assessed as upregulation of CYP2B6 at 0.1 to 1 microg/ml; format: ADME; method in brief: as §2
T3 sequence (Q14994 whole entry): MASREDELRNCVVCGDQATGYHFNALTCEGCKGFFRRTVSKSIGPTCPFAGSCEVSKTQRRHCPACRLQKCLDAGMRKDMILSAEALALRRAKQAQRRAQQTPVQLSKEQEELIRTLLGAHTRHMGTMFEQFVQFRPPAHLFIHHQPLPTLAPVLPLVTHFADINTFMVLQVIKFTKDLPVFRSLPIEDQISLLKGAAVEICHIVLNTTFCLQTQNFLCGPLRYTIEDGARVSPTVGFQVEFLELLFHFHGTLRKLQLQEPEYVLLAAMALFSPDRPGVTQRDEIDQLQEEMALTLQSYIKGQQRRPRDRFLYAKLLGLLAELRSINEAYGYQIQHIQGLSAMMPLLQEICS

[8] = tested on: Mycobacterium tuberculosis; assay: Antimycobacterial activity against Mycobacterium tuberculosis H37Rv infected in BALB/c mouse model assessed as reduction in CFU counts in lung at 100 mg/kg administered daily via oral gavage for 5 days per week measured after 28 days post dosage relative to control; format: functional
Method in brief: (§3)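 Female BALB/c mice, 4-6 weeks old, aerosol-infected with H37Rv (about 10^3 CFU); five mice taken on day 1 for lung implantation CFU. From day 1, 12.5, 25, 50 or 100 mg/kg in 0.5% carboxymethylcellulose by daily oral gavage, 5 days/week. Ethambutol 100 mg/kg as positive control, untreated infected mice as negative, 5 mice per group. Lung homogenates plated on 7H11 selective agar on days 14 and 28.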

[9] = Cmax in BALB/c mouse lung at 100 mg/kg administered via oral gavage after 0.25 to 24 hrs by LC-MS analysis; format: ADME, organism-based; set-up: dose 100 mg/kg, route oral; method in brief: as §1
[10] = Mutagenicity in Salmonella typhimurium TA98; format: toxicity; details: salmonella enterica subsp. enterica serovar typhimurium
[11] = Cmax in BALB/c mouse plasma at 100 mg/kg administered via oral gavage after 0.25 to 24 hrs by LC-MS analysis; format: ADME, organism-based; set-up: dose 100 mg/kg, route oral; method in brief: as §1
[12] = tested on: Mycobacterium tuberculosis; assay: Antimycobacterial activity against Mycobacterium tuberculosis H37Rv infected in BALB/c mouse model assessed as reduction in CFU counts in lung at 100 mg/kg administered daily via oral gavage for 5 days per week measured after 14 days post dosage relative to control; format: functional; method in brief: as §3
[13] = Stability in mouse hepatocytes assessed as compound remaining at 1 uM after 2 hrs; format: ADME, cell-based, Hepatocyte; details: read-out: Stability
Method in brief: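 Hepatocytes from human, mouse, rat or dog incubated with 1 μM starting concentration for 2 h; percent of parent compound remaining.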

Molecule `C[C@@H]1[C@H]2C[C@@H](C[C@H]1NC(=O)c1cc3c(F)cc(F)cc3[nH]1)C2(C)C` has a selectivity ratio [1] of at least 16000, an MRT last [2] of 8.49 h and an MRT last [3] of 7.28 h. The “inhibition (INH)” value [4] was 36.6%, the Activity [5] was “Active” and the Activity [6] was “Not Active”. For the same molecule, the Activity [7] was “Not Active”, the Activity [8] was 2.12 log10CFU and the Cmax [9] was 3500 ng/g. For the same molecule, the Activity [10] was “Non-Toxic”, the Cmax [11] was 1710 ng/mL and the Activity [12] was 1.71 log10CFU. It also gave a remaining at 2 h, 1 µM [13] of 15%.
